Results published in ChEMBL document CHEMBL1799953, “Backbone cyclic peptide inhibitors of protein kinase B (PKB/Akt)” (J Med Chem, 2011).
*1 amine or outer side, *2 acyl side, *3 side chain or, on linkers, in order; H or OH if unused. Where a SMILES comes first, the peptide text is derived from it. Bridges are numbered along the chain shown (N, C = ends). [ ]: non-standard residue; d: D form. N(6-aminohexyl)Gly = O=C(CN(CCCCCCN[*:3])[*:1])[*:2]; NGly(3-aminopropyl) = O=C(CN(CCCN[*:3])[*:1])[*:2]; N(2-Aminoethyl)Gly = O=C(CN(CCN[*:3])[*:1])[*:2]; Gly(N-(CH2)6NH2) = NCCCCCCNCC(=O)O; Gly(N-2-aminoethyl) = NCCNCC(=O)O; Gly(N(CH2)3NH2) = NCCCNCC(=O)O; hLeu = CC(C)CC[C@H](N)C(=O)O; Nva = CCC[C@H](N)C(=O)O; Dap = NC[C@H](N)C(=O)O; CO = O=C([*:1])[*:2]; Nlys = NCCCCNCC(=O)O

Experiments:
[1] = biological target: T1, RAC-alpha serine/threonine-protein kinase (Homo sapiens, UniProt P31749); test: Inhibition of Akt using RPRTSSF peptide and [gamma32]ATP at 0.625 uM by cell-free radioactive assay relative to control
[2] = biological target: T1, RAC-alpha serine/threonine-protein kinase; test: Inhibition of Akt using RPRTSSF peptide and [gamma32]ATP by cell-free radioactive assay
Method in brief: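 Same reaction: HisΔPHPKBEEEFlag (0.005 units), 50 mM Hepes pH 7.4, 0.1 mM EGTA, 0.1% 2-mercaptoethanol, 10 mM magnesium acetate, 3 μM RPRTSSF, 10 μM [γ32P]ATP. Peptide stock concentration determined by UV spectrophotometry; reference peptide run in every assay.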

[3] = biological target: T1, RAC-alpha serine/threonine-protein kinase; test: Inhibition of Akt using RPRTSSF peptide and [gamma32]ATP at 5 uM by cell-free radioactive assay relative to control
Method in brief: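 Cell-free 32P kinase assay: HisΔPHPKBEEEFlag (0.005 units, one-step Ni-NTA partial purification), 50 mM Hepes pH 7.4, 0.1 mM EGTA, 0.1% 2-mercaptoethanol, 10 mM magnesium acetate, 3 μM RPRTSSF substrate, 10 μM [γ32P]ATP (1 μCi/well). Inhibitor at 5 μM. Activity loss expressed as percent of uninhibited reaction.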

T1 sequence (P31749 whole entry): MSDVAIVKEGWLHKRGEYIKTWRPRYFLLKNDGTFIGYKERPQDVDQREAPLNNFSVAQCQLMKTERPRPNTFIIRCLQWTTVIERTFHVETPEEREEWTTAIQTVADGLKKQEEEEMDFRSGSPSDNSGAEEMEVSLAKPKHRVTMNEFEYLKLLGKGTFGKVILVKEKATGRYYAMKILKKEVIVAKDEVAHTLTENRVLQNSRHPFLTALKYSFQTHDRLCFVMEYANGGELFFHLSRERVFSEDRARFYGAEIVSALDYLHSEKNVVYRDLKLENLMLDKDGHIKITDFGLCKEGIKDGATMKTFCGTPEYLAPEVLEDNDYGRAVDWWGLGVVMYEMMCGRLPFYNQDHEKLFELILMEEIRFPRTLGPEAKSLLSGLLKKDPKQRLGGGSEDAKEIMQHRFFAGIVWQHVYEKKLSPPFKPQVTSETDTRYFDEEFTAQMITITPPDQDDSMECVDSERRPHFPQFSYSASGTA

| Compound | inhibition [1] | IC50 [2] | inhibition [3] |
| --- | --- | --- | --- |
| CCC[C@@H]1NC(=O)[C@H](CCCNC(=N)N)NC(=O)CNCCCCCCNC(=O)NCCN(CC(N)=O)C(=O)[C@H](CCC(C)C)NC(=O)[C@H](CN)NC(=O)[C@H](Cc2ccc(O)cc2)NC1=O (H-[N(6-aminohexyl)Gly]R[Nva]Y[Dap][hLeu][N(2-Aminoethyl)Gly]-NH2; linker 1-7 via CO) | 26% |  |  |
| CCC[C@@H]1NC(=O)[C@H](CCCNC(=N)N)NC(=O)CN(C(=O)[C@@H](N)CCCNC(=N)N)CCNC(=O)NCCCCCCN(CC(N)=O)C(=O)[C@H](CCC(C)C)NC(=O)[C@H](CN)NC(=O)[C@H](Cc2ccc(O)cc2)NC1=O (H-R[N(2-Aminoethyl)Gly]R[Nva]Y[Dap][hLeu][N(6-aminohexyl)Gly]-NH2; linker 2-8 via CO) |  | 290 nM | 100% |
| CCC[C@H](NC(=O)[C@H](CCCNC(=N)N)NC(=O)CN(CCCCCCN)C(=O)[C@@H](N)CCCNC(=N)N)C(=O)N[C@@H](Cc1ccc(O)cc1)C(=O)N[C@@H](CN)C(=O)N[C@@H](CCC(C)C)C(=O)N(CCCCN)CC(N)=O (H-R[Gly(N-(CH2)6NH2)]R[Nva]Y[Dap][hLeu][Nlys]-NH2) | 88% |  |  |
| CCC[C@@H]1NC(=O)[C@H](CCCNC(=N)N)NC(=O)CN(C(=O)[C@@H](N)CCCNC(=N)N)CCNC(=O)NCCCN(CC(N)=O)C(=O)[C@H](CCC(C)C)NC(=O)[C@H](CN)NC(=O)[C@H](Cc2ccc(O)cc2)NC1=O (H-R[N(2-Aminoethyl)Gly]R[Nva]Y[Dap][hLeu][NGly(3-aminopropyl)]-NH2; linker 2-8 via CO) |  | 920 nM | 98% |
| CCC[C@H](NC(=O)[C@H](CCCNC(=N)N)NC(=O)CN(CCCCN)C(=O)[C@@H](N)CCCNC(=N)N)C(=O)N[C@@H](Cc1ccc(O)cc1)C(=O)N[C@@H](CN)C(=O)N[C@@H](CCC(C)C)C(=O)N(CCCCCCN)CC(N)=O (H-R[Nlys]R[Nva]Y[Dap][hLeu][Gly(N-(CH2)6NH2)]-NH2) | 60% |  |  |
| CCC[C@H](NC(=O)[C@H](CCCNC(=N)N)NC(=O)CN(CCCCCCN)C(=O)[C@@H](N)CCCNC(=N)N)C(=O)N[C@@H](Cc1ccc(O)cc1)C(=O)N[C@@H](CN)C(=O)N[C@@H](CCC(C)C)C(=O)N(CCCCCCN)CC(N)=O (H-R[Gly(N-(CH2)6NH2)]R[Nva]Y[Dap][hLeu][Gly(N-(CH2)6NH2)]-NH2) | 57% |  |  |
| CCC[C@H](NC(=O)[C@H](CCCNC(=N)N)NC(=O)[C@@H]1CCCN1C(=O)[C@@H](N)CCCNC(=N)N)C(=O)N[C@@H](Cc1ccc(O)cc1)C(=O)N[C@@H](CN)C(=O)N[C@@H](CCC(C)C)C(N)=O | 36% |  |  |
| CCC[C@@H]1NC(=O)[C@H](CCCNC(=N)N)NC(=O)CN(C(=O)[C@@H](N)CCCNC(=N)N)CCCNC(=O)NCCCCCCN(CC(N)=O)C(=O)[C@H](CCC(C)C)NC(=O)[C@H](CN)NC(=O)[C@H](Cc2ccc(O)cc2)NC1=O (H-R[NGly(3-aminopropyl)]R[Nva]Y[Dap][hLeu][N(6-aminohexyl)Gly]-NH2; linker 2-8 via CO) |  | 320 nM | 100% |
| CCC[C@@H]1NC(=O)[C@H](CCCNC(=N)N)NC(=O)CN(C(=O)[C@@H](N)CCCNC(=N)N)CCCCCCNC(=O)NCCCN(CC(N)=O)C(=O)[C@H](CCC(C)C)NC(=O)[C@H](CN)NC(=O)[C@H](Cc2ccc(O)cc2)NC1=O (H-R[N(6-aminohexyl)Gly]R[Nva]Y[Dap][hLeu][NGly(3-aminopropyl)]-NH2; linker 2-8 via CO) |  | 160 nM | 100% |
| CCC[C@@H]1NC(=O)[C@H](CCCNC(=N)N)NC(=O)CN(C(=O)[C@@H](N)CCCNC(=N)N)CCCCNC(=O)NCCCCN(CC(N)=O)C(=O)[C@H](CCC(C)C)NC(=O)[C@H](CN)NC(=O)[C@H](Cc2ccc(O)cc2)NC1=O (H-R[Nlys]R[Nva]Y[Dap][hLeu][Nlys]-NH2; linker 2-8 via CO) |  | 170 nM | 100% |
| CCC[C@@H]1NC(=O)[C@H](CCCNC(=N)N)NC(=O)CNCCCNC(=O)NCCN(CC(N)=O)C(=O)[C@H](CCC(C)C)NC(=O)[C@H](CN)NC(=O)[C@H](Cc2ccc(O)cc2)NC1=O (H-[NGly(3-aminopropyl)]R[Nva]Y[Dap][hLeu][N(2-Aminoethyl)Gly]-NH2; linker 1-7 via CO) | 84% | 240 nM |  |
| CCC[C@@H]1NC(=O)[C@H](CCCNC(=N)N)NC(=O)CNCCNC(=O)NCCN(CC(N)=O)C(=O)[C@H](CCC(C)C)NC(=O)[C@H](CN)NC(=O)[C@H](Cc2ccc(O)cc2)NC1=O (H-[N(2-Aminoethyl)Gly]R[Nva]Y[Dap][hLeu][N(2-Aminoethyl)Gly]-NH2; linker 1-7 via CO) | 64% | 390 nM |  |
| CCC[C@@H]1NC(=O)[C@H](CCCNC(=N)N)NC(=O)CNCCCCNC(=O)NCCN(CC(N)=O)C(=O)[C@H](CCC(C)C)NC(=O)[C@H](CN)NC(=O)[C@H](Cc2ccc(O)cc2)NC1=O (H-[Nlys]R[Nva]Y[Dap][hLeu][N(2-Aminoethyl)Gly]-NH2; linker 1-7 via CO) | 32% |  |  |

Results, then the molecule that gave them:

| inhibition [1] | IC50 [2] | inhibition [3] | Compound |
| --- | --- | --- | --- |
| 96% | 128 nM |  | CCC[C@H](NC(=O)[C@H](CCCNC(=N)N)NC(=O)CN(CCCN)C(=O)[C@@H](N)CCCNC(=N)N)C(=O)N[C@@H](Cc1ccc(O)cc1)C(=O)N[C@@H](CN)C(=O)N[C@@H](CCC(C)C)C(=O)N(CCCCN)CC(N)=O (H-R[Gly(N(CH2)3NH2)]R[Nva]Y[Dap][hLeu][Nlys]-NH2) |
| 76% |  |  | CCC[C@H](NC(=O)[C@H](CCCNC(=N)N)NC(=O)CN(CCCN)C(=O)[C@@H](N)CCCNC(=N)N)C(=O)N[C@@H](Cc1ccc(O)cc1)C(=O)N[C@@H](CN)C(=O)N[C@@H](CCC(C)C)C(=O)N(CCN)CC(N)=O (H-R[Gly(N(CH2)3NH2)]R[Nva]Y[Dap][hLeu][Gly(N-2-aminoethyl)]-NH2) |
| 51% |  |  | CCC[C@H](NC(=O)[C@H](CCCNC(=N)N)NC(=O)CN(CCCN)C(=O)[C@@H](N)CCCNC(=N)N)C(=O)N[C@@H](Cc1ccc(O)cc1)C(=O)N[C@@H](CN)C(=O)N[C@@H](CCC(C)C)C(=O)N(CCCCCCN)CC(N)=O (H-R[Gly(N(CH2)3NH2)]R[Nva]Y[Dap][hLeu][Gly(N-(CH2)6NH2)]-NH2) |
| 84% |  |  | CCC[C@H](NC(=O)[C@H](CCCNC(=N)N)NC(=O)CN(CCN)C(=O)[C@@H](N)CCCNC(=N)N)C(=O)N[C@@H](Cc1ccc(O)cc1)C(=O)N[C@@H](CN)C(=O)N[C@@H](CCC(C)C)C(=O)N(CCCCN)CC(N)=O (H-R[Gly(N-2-aminoethyl)]R[Nva]Y[Dap][hLeu][Nlys]-NH2) |
| 90% | 130 nM |  | CCC[C@H](NC(=O)[C@H](CCCNC(=N)N)NC(=O)CN(CCCN)C(=O)[C@@H](N)CCCNC(=N)N)C(=O)N[C@@H](Cc1ccc(O)cc1)C(=O)N[C@@H](CN)C(=O)N[C@@H](CCC(C)C)C(=O)N(CCCN)CC(N)=O (H-R[Gly(N(CH2)3NH2)]R[Nva]Y[Dap][hLeu][Gly(N(CH2)3NH2)]-NH2) |
| 91% | 130 nM |  | CCC[C@H](NC(=O)[C@H](CCCNC(=N)N)NC(=O)CN(CCCCN)C(=O)[C@@H](N)CCCNC(=N)N)C(=O)N[C@@H](Cc1ccc(O)cc1)C(=O)N[C@@H](CN)C(=O)N[C@@H](CCC(C)C)C(=O)N(CCCCN)CC(N)=O (H-R[Nlys]R[Nva]Y[Dap][hLeu][Nlys]-NH2) |
| 87% | 110 nM |  | CCC[C@H](NC(=O)[C@H](CCCNC(=N)N)NC(=O)CN(CCCCCCN)C(=O)[C@@H](N)CCCNC(=N)N)C(=O)N[C@@H](Cc1ccc(O)cc1)C(=O)N[C@@H](CN)C(=O)N[C@@H](CCC(C)C)C(=O)N(CCCN)CC(N)=O (H-R[Gly(N-(CH2)6NH2)]R[Nva]Y[Dap][hLeu][Gly(N(CH2)3NH2)]-NH2) |
| 57% |  |  | CCC[C@H](NC(=O)[C@H](CCCNC(=N)N)NC(=O)CN(CCN)C(=O)[C@@H](N)CCCNC(=N)N)C(=O)N[C@@H](Cc1ccc(O)cc1)C(=O)N[C@@H](CN)C(=O)N[C@@H](CCC(C)C)C(=O)N(CCN)CC(N)=O (H-R[Gly(N-2-aminoethyl)]R[Nva]Y[Dap][hLeu][Gly(N-2-aminoethyl)]-NH2) |
| 76% |  |  | CCC[C@H](NC(=O)[C@H](CCCNC(=N)N)NC(=O)CN(CCN)C(=O)[C@@H](N)CCCNC(=N)N)C(=O)N[C@@H](Cc1ccc(O)cc1)C(=O)N[C@@H](CN)C(=O)N[C@@H](CCC(C)C)C(=O)N(CCCN)CC(N)=O (H-R[Gly(N-2-aminoethyl)]R[Nva]Y[Dap][hLeu][Gly(N(CH2)3NH2)]-NH2) |
| 84% |  |  | CCC[C@H](NC(=O)[C@H](CCCNC(=N)N)NC(=O)CN(CCCCN)C(=O)[C@@H](N)CCCNC(=N)N)C(=O)N[C@@H](Cc1ccc(O)cc1)C(=O)N[C@@H](CN)C(=O)N[C@@H](CCC(C)C)C(=O)N(CCN)CC(N)=O (H-R[Nlys]R[Nva]Y[Dap][hLeu][Gly(N-2-aminoethyl)]-NH2) |
| 83% |  |  | CCC[C@H](NC(=O)[C@H](CCCNC(=N)N)NC(=O)CN(CCCCCCN)C(=O)[C@@H](N)CCCNC(=N)N)C(=O)N[C@@H](Cc1ccc(O)cc1)C(=O)N[C@@H](CN)C(=O)N[C@@H](CCC(C)C)C(=O)N(CCN)CC(N)=O (H-R[Gly(N-(CH2)6NH2)]R[Nva]Y[Dap][hLeu][Gly(N-2-aminoethyl)]-NH2) |
| 42% |  |  | CCC[C@H](NC(=O)[C@H](CCCNC(=N)N)NC(=O)CN(CCN)C(=O)[C@@H](N)CCCNC(=N)N)C(=O)N[C@@H](Cc1ccc(O)cc1)C(=O)N[C@@H](CN)C(=O)N[C@@H](CCC(C)C)C(=O)N(CCCCCCN)CC(N)=O (H-R[Gly(N-2-aminoethyl)]R[Nva]Y[Dap][hLeu][Gly(N-(CH2)6NH2)]-NH2) |
| 91% | 150 nM |  | CCC[C@H](NC(=O)[C@H](CCCNC(=N)N)NC(=O)CN(CCCCN)C(=O)[C@@H](N)CCCNC(=N)N)C(=O)N[C@@H](Cc1ccc(O)cc1)C(=O)N[C@@H](CN)C(=O)N[C@@H](CCC(C)C)C(=O)N(CCCN)CC(N)=O (H-R[Nlys]R[Nva]Y[Dap][hLeu][Gly(N(CH2)3NH2)]-NH2) |
